Data as given in PubChem BioAssay AID489015 (The Scripps Research Institute Molecular Screening Center, 2010).
Active and inactive are the calls of the source.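 Rule for the calls: active = malaria parasite growth inhibition in red cells reaching a set limit in at least one replicate; inactive = below that limit in every replicate.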

The compounds below were run on P. falciparum 3D7 in RBCs, 3H-hypoxanthine incorporation, 48 h (assay: P. falciparum growth inhibition in erythrocytes, late-stage follow-up, M18AAP inhibitor project, cell-based, radiolabel, RBCs, powder samples (AID 489015)). Settings: at 10 µM; stronger effect = higher value.
In short: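 Material: P. falciparum 3D7 in erythrocytes. Measure: % growth inhibition relative to vehicle control. Measured by: Radiotracer incorporation measured by beta counting of harvested cells. Also added: 3H-hypoxanthine, 0.5 µCi/well. Times: 48 h exposure, 37 °C, low-oxygen gas mix. Replication: triplicate wells, 2-3 experiments.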

SMILES | growth inhibition
O=C(COc1ccccc1C(=O)N/N=C/c1ccc(O)c(O)c1)N/N=C/c1ccc(O)c(O)c1 | 66%
O=C(CSc1ncn[nH]1)Nc1nc(-c2ccccc2)ns1 | 4.5% (inactive)
Oc1ccc(C2=Nn3c(nnc3-c3ccco3)SC2)cc1O | 20.8% (inactive)
Cc1ccc([N+](=O)[O-])cc1-c1[nH]c(-c2ccc(O)c(O)c2)nc1-c1ccccc1 | 4.11% (inactive)
COc1ccc2nc(C)cc(SCC(=O)N/N=C/c3ccc(O)c(O)c3)c2c1 | 3.22% (inactive)
O=C(CSc1nn(-c2ccccc2)c(=S)s1)Nn1cnnc1 | 0% (inactive)
CC(C)n1c(SCC(=O)Nc2nncs2)nnc1-c1ccco1 | 1.33% (inactive)
O=c1[nH]c(CSc2ncn[nH]2)nc2ccccc12 | 1.83% (inactive)
COc1ccc(NC(=O)NNC(=O)CCc2ccc(O)c(O)c2)cc1OC | 5.67% (inactive)
Oc1ccc(-c2csc(-c3cccnc3)n2)cc1O | 7.67% (inactive)
COc1cc([N+](=O)[O-])ccc1NC(=O)Nn1cnnc1 | 0% (inactive)
O=C(Nc1ccccc1Cl)Nn1cnnc1 | 7.83% (inactive)
O=c1[nH]c(=S)[nH]c(O)c1/C=C1\C=c2ccccc2=N1 | 2.67% (inactive)
O=C(O)c1ccc(O)c(O)c1 | 7.17% (inactive)
COC(=O)CN(n1cnnc1)S(=O)(=O)c1ccc(C)cc1 | 0% (inactive)
CC1(C)CC(=O)c2c(oc3cc(O)c(O)cc23)C1 | 2.83% (inactive)
Cc1nc(-c2ccc(O)c(O)c2)cs1 | 0.778% (inactive)
O=C(Nn1cnnc1)c1ccccc1-c1ccccc1 | 0.5% (inactive)
O=C(Nc1ccc(Br)cc1Cl)Nn1cnnc1 | 4.67% (inactive)
CC1(C)CC2(CC(c3ccccc3F)c3ccc(O)c(O)c3O2)NC(=S)N1 (stereo unspecified) | 0.167% (inactive)
O=C(CSc1ncn[nH]1)OCN1C(=O)c2ccccc2C1=O | 3% (inactive)
COc1cccc(-c2cc(C(=O)Nn3cnnc3)c3ccccc3n2)c1 | 7.11% (inactive)
COc1ccc(Cl)cc1NC(=O)Nn1cnnc1 | 5.83% (inactive)
O=[N+]([O-])c1cc([N+](=O)[O-])c2cccnc2c1Oc1ccccc1O | 13.4% (inactive)
CN1CCc2cccc3c2[C@@H]1Cc1ccc(O)c(O)c1-3 | 87%
NCCc1ccc(O)c(O)c1 | 0.5% (inactive)

SMILES | growth inhibition
COc1cccc2c(SCC(=O)N/N=C/c3ccc(O)c(O)c3)cc(C)nc12 | 1.5% (inactive)
O=C(CNC(=O)c1ccccc1)NCCc1ccc(O)c(O)c1 | 0.333% (inactive)
COc1cc(Br)cc(/C=N/c2ncn[nH]2)c1O | 4.83% (inactive)
CCOC(=O)C1=C(CS(=O)(=O)c2ccc(F)cc2)NC(=O)NC1c1ccc(O)c(O)c1 (stereo unspecified) | 0.667% (inactive)
COc1ccc(C(=O)n2cnnc2N)cc1 | 2.5% (inactive)
COc1cc([N+](=O)[O-])ccc1NC(=S)Nn1cnnc1 | 8.67% (inactive)
O=C(O)c1cn[nH]c1-n1cnnn1 | 3.83% (inactive)
CCN(CC)S(=O)(=O)c1ccc(C(=O)Nn2cnnc2)cc1 | 0.5% (inactive)
O=C(Nc1cccc(Cl)c1Cl)Nn1cnnc1 | 1% (inactive)
O=C(Nc1cc(Cl)ccc1Cl)Nn1cnnc1 | 1.5% (inactive)
S=C(Nc1cc(Cl)ccc1Cl)Nn1cnnc1 | 0% (inactive)
O=c1c2c([N+](=O)[O-])cc([N+](=O)[O-])cc2sn1Cc1ccccc1 | 5.11% (inactive)
COC(=O)c1cc(C(=O)Nn2cnnc2)cc([N+](=O)[O-])c1 | 0% (inactive)
O=c1c(O)c(-c2ccc(O)c(O)c2)oc2cc(O)cc(O)c12 | 0% (inactive)
Oc1ccc(-c2csc(-c3ccccc3)n2)cc1O | 20.6%
Nc1nncn1C(=O)CCCOc1ccc(Cl)cc1Cl | 3.17% (inactive)
O=C(Nc1cccc(C(F)(F)F)c1)Nn1cnnc1 | 0% (inactive)
Cc1cc(C)cc(C(=O)n2cnnc2N)c1 | 44.8%
Cc1ccc(NC(=S)Nn2cnnc2)c(C)c1 | 0% (inactive)
Cc1cc(=O)[nH]c(SCC(=O)c2ccc(O)c(O)c2)n1 | 0.833% (inactive)
Oc1ccc(-c2cn3ccccc3n2)cc1O | 5.33% (inactive)
O=C(Nn1cnnc1)c1csc2ccccc12 | 0% (inactive)
Oc1cc(O)c2c(c1)O[C@H](c1ccc(O)c(O)c1)[C@H](O)C2 | 1% (inactive)
O=C(Nc1ccc(Cl)cc1Cl)Nn1cnnc1 | 0% (inactive)
Oc1ccc(CCNc2c3ccccc3nc3ccccc23)cc1O | 96.3%
CC1=NNC(=O)/C1=C\c1cn(-c2ccccc2)nc1-c1ccc(F)cc1 | 20.7% (inactive)

SMILES | growth inhibition
Cc1c(Cl)cccc1NC(=O)Nn1cnnc1 | 9.17% (inactive)
O=C(CSc1nc2ccccc2c(=O)[nH]1)c1ccc(O)c(O)c1 | 8.89% (inactive)
OC(Cn1cnnc1)c1ccccc1 (stereo unspecified) | 0% (inactive)
O=S(=O)(Nn1cnnc1)c1ccccc1 | 3% (inactive)
CCc1ccccc1NC(=S)Nn1cnnc1 | 0% (inactive)
COC(=O)CN(n1cnnc1)S(=O)(=O)c1ccccc1 | 1.67% (inactive)
CS(=O)(=O)c1ccc2c(c1)sc1nc(=O)c(/C=C3/C=CC(=O)C(O)=C3)c(N)n12 | 22.6% (inactive)
Cc1ccc(-n2c(O)c(/C=N/n3cnnc3)c3ccccc3c2=O)cc1 | 3.33% (inactive)
COC(=O)CN(n1cnnc1)S(=O)(=O)c1ccccc1Cl | 4.5% (inactive)
O=C(NC(=S)Nn1cnnc1)c1ccccc1Br | 0% (inactive)
O=C(Nc1ccc([N+](=O)[O-])cc1)Nn1cnnc1 | 28.7% (inactive)
Cc1ccc(Cl)cc1NC(=S)Nn1cnnc1 | 0% (inactive)
O=C(CSc1nnc(-c2ccccc2)o1)Nn1cnnc1 | 11% (inactive)
Cc1cc(C)n2c(=S)[nH]nc2n1 | 35.6%
Br/C(C=Nn1cnnc1)=C\c1ccccc1 | 71.8%
Cc1cc(OCC(=O)Nn2cnnc2)ccc1Br | 3.67% (inactive)
CCC(C)c1ccc(O)c(N)c1 (stereo unspecified) | 95.1%
Oc1ccc(/C=C/c2cc(O)cc(O)c2)cc1 | 1.33% (inactive)
O=C(Nc1ccc(Cl)c(Cl)c1)Nn1cnnc1 | 5.67% (inactive)
Cc1cccc(NC(=S)Nn2cnnc2)c1C | 16.5% (inactive)
CN1C(=O)N(c2cccc3ccccc23)C(n2cncn2)C1(C)C (stereo unspecified) | 0% (inactive)
Cc1ccc(Cl)cc1NC(=O)Nn1cnnc1 | 2.5% (inactive)
Cc1nc2ccccn2c1C(=O)NNC(=O)Nc1ccccc1 | 0.667% (inactive)
O=C(O)CSc1ncn[nH]1 | 2.83% (inactive)
